The test system of one data set is Rattus norvegicus. Briefly: Antiinflammatory activity in po dosed Donryu rat assessed as inhibition of carrageenan-induced paw edema. The format is functional. As to conditions: read-out: ID50 (the source's name). The essentials:
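Male Donryu rats weighing 130–160 g. Carrageenan was used to induce paw edema. ID50 was read from a regression line fitted by least squares, with 95% fiducial limits calculated by Filler's equation.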
In general terms: The carrageenan paw model is a standard test of acute inflammation.

Data set [1] can be described thus: Toxicity in po dosed Donryu rat assessed as mortality. As to conditions: in vivo. The format is organism-based. The essentials: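 Acute toxicity was tested in male Donryu rats weighing 130–160 g, with mortality as the end point.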
The nature of data set [2]: Therapeutic index, ratio of UD50 for ulcerogenicity in po dosed Donryu rat assessed as gastric lesion to ID50 for antiinflammatory activity in po dosed Donryu rat assessed as inhibition of carrageenan-induced paw edema. In kind it is organism-based, Stomach. As to conditions: in vivo, read-out: TI.
Data set [3] in a line: Therapeutic index, ratio of LD50 for po dosed Donryu rat assessed as mortality to ID50 for antiinflammatory activity in po dosed Donryu rat assessed as inhibition of carrageenan-induced paw edema. The format is organism-based. As to conditions: in vivo, read-out: TI.
Data set [4] is described as follows: Ulcerogenicity in po dosed Donryu rat assessed as gastric lesion. As to conditions: in vivo, read-out: UD50 (the source's name). In kind it is toxicity, organism-based, Stomach. The gist of the method:
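Male Donryu rats weighing 130–160 g. Gastric lesions were induced and then examined.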

Where only a bound is given, the exact number is not on record here.

In general, LD50 refers to the dose expected to kill half of the subjects tested.

Turning to `O=C(O)Cc1ccc2c(c1)C(=O)c1sccc1CO2`, the ED50 in the data set with Rattus norvegicus came out at 75.1 µmol/kg.

For the molecule `CC(C(=O)O)c1ccc2c(c1)OCc1ccccc1C2=O` (stereo unspecified), the ED50 in the data set on Rattus norvegicus came to 2.7 µmol/kg.

Take `CC1(C)OCC(COC(=O)Cc2ccc3c(c2)OCc2ccccc2C3=O)O1` (stereo unspecified): in data set [1], the median lethal dose (LD50) came out at 241 µmol/kg. Also, the selectivity ratio came to 5.6 in data set [2] and 2.4 in data set [3]. The ED50 in the data set with Rattus norvegicus turned out to be 100 µmol/kg. Besides, the TD50 in data set [4] worked out at 559 µmol/kg.

Turning to `NC(=O)Cc1ccc2c(c1)C(=O)c1ccccc1CO2`, the ED50 in the data set with Rattus norvegicus is above 67.4 µmol/kg.

As to `CC(=O)/C=C/c1ccc2c(c1)OCc1ccccc1C2=O`, the ED50 in the data set with Rattus norvegicus is above 162 µmol/kg.

In the case of `CC(CO)c1ccc2c(c1)OCc1ccccc1C2=O` (stereo unspecified), the ED50 with Rattus norvegicus is 6 µmol/kg.

`O=C(O)Cc1ccc2c(c1)OCc1ccccc1C2=O` [OXEPINAC]: the median lethal dose (LD50) in data set [1] turned out to be 383 µmol/kg. The selectivity ratio in data set [2] came out at 21.6; in data set [3] it was 29.7. For the same molecule, the ED50 in the data set with Rattus norvegicus was 12.9 µmol/kg. Further, the TD50 in data set [4] was 279 µmol/kg.

In the case of `CC(C(=O)O)c1ccc2c(c1)OCc1ccsc1C2=O` (stereo unspecified), in the data set with Rattus norvegicus, the ED50 turned out to be 43.7 µmol/kg.

`O=C(O)Cc1ccc2c(c1)SCc1sccc1C2=O`: in the data set with Rattus norvegicus, the ED50 was 40 µmol/kg.

For `O=C(O)Cc1ccc2c(c1)OCc1ccccc1C2`, the ED50 in the data set on Rattus norvegicus is 35 µmol/kg.

As for `O=C(O)Cc1ccc2c(c1)OCc1ccccc1C2O` (stereo unspecified), the ED50 in the data set on Rattus norvegicus is above 66.6 µmol/kg.

As for `O=C1c2ccccc2COc2ccc(-c3nnn[nH]3)cc21`, in the data set with Rattus norvegicus, the ED50 is above 64.7 µmol/kg.

Take `O=C(O)c1ccc2c(c1)OCc1ccccc1C2=O`: the ED50 in the data set with Rattus norvegicus was above 70.8 µmol/kg.

On to `O=C(O)Cc1ccc2c(c1)C(=O)c1ccccc1CO2` [ISOXEPAC], for which, in the data set with Rattus norvegicus, the ED50 was found to be 50 µmol/kg.

Regarding `O=C(O)Cc1ccc2c(c1)C(O)c1ccccc1CO2` (stereo unspecified), the ED50 in the data set with Rattus norvegicus is above 66.6 µmol/kg.

As to `O=C(O)Cc1ccc2c(c1)OCc1ccsc1C2=O`, the ED50 in the data set on Rattus norvegicus stood at 61.3 µmol/kg.

Turning to `CC(CO)c1ccc2c(c1)C(=O)c1ccccc1CO2` (stereo unspecified), the ED50 in the data set with Rattus norvegicus came out at 28.3 µmol/kg.

As to `CCN(CC)CCOC(=O)Cc1ccc2c(c1)C(=O)c1ccccc1CO2`, the ED50 in the data set on Rattus norvegicus stood at 133 µmol/kg.

As for `O=C(O)Cc1ccc2c(c1)COc1ccccc1C2=O`, the ED50 in the data set on Rattus norvegicus was determined as 131 µmol/kg.

`COc1ccc(C(=O)/C=C/c2ccc3c(c2)C(=O)c2ccccc2CO3)cc1`: the ED50 in the data set on Rattus norvegicus is above 122 µmol/kg.

For `O=C(O)Cc1ccc2c(c1)Cc1ccc(Cl)cc1CO2`, the ED50 in the data set with Rattus norvegicus is above 62.3 µmol/kg.

For `O=C1c2ccccc2COc2cc(Cc3nnn[nH]3)ccc21`, the ED50 in the data set on Rattus norvegicus was above 61.6 µmol/kg.

For `O=C(Cc1ccc2c(c1)OCc1ccccc1C2=O)OCC(O)CO` (stereo unspecified), the median lethal dose (LD50) in data set [1] stood at 278 µmol/kg. Besides, the results for the selectivity ratio in data set [2] and in data set [3] were 8.1 and 9, respectively. The ED50 in the data set with Rattus norvegicus amounted to 31 µmol/kg. For the same molecule, the TD50 in data set [4] amounted to 252 µmol/kg.

For `CCOC(=O)CNC(=O)Cc1ccc2c(c1)OCc1ccccc1C2=O`, in the data set with Rattus norvegicus, the ED50 was above 50.9 µmol/kg.

Take `O=C1c2ccccc2COc2cc(-c3nnn[nH]3)ccc21`: the ED50 with Rattus norvegicus was above 64.7 µmol/kg.

As for `CC(=O)CCc1ccc2c(c1)OCc1ccccc1C2=O`, the ED50 in the data set on Rattus norvegicus came to 96.7 µmol/kg.

With `O=C(Cc1ccc2c(c1)OCc1ccccc1C2=O)Oc1ccc(C(=O)O)cc1`, the ED50 in the data set with Rattus norvegicus was found to be 91.6 µmol/kg.

For `O=C(O)Cc1ccc2c(c1)C(=O)c1sccc1CS2`, in the data set with Rattus norvegicus, the ED50 is above 62 µmol/kg.

In the case of `CC(C(=O)O)c1ccc2c(c1)OCc1ccccc1C2` (stereo unspecified), the ED50 in the data set with Rattus norvegicus worked out at 12.7 µmol/kg.

Regarding `O=C1c2ccccc2COc2ccc(Cc3nnn[nH]3)cc21`, the ED50 in the data set on Rattus norvegicus is above 61.6 µmol/kg.

Take `O=C(O)c1ccc2c(c1)C(=O)c1ccccc1CO2`: in the data set with Rattus norvegicus, the ED50 is above 70.8 µmol/kg.

On to `O=C(O)Cc1ccc2c(c1)SCc1ccsc1C2=O`, for which, in the data set with Rattus norvegicus, the ED50 is above 62 µmol/kg.

For `CC(=O)/C=C/c1ccc2c(c1)C(=O)c1ccccc1CO2`, the ED50 with Rattus norvegicus is above 162 µmol/kg.

Consider `O=C(O)Cc1ccc2c(c1)Cc1ccccc1CO2`, for which the ED50 in the data set with Rattus norvegicus was determined as 99.1 µmol/kg.

These data come from ChEMBL document CHEMBL3244427, “Nonsteroidal antiinflammatory agents. 2. Derivatives/analogues of dibenz[b,e]oxepin-3-acetic acid” (J Med Chem, 1978).
